Measured values of several laboratories.
Protocols differ between the studies behind these lines.
Organism: Severe acute respiratory syndrome coronavirus 2

O=C(Nc1ccc(C(F)(F)F)cc1)c1cc(Cl)c(F)cc1O — inhibition (viral replication, inhibitor; Vero C1008; 1 µM): 90%
Oc1c(I)cc(Cl)c2cccnc12 — inhibition (viral replication, inhibitor; Vero C1008; 30 µM): 91.8%
Cn1c(C(=O)Nc2ccc(Cl)cc2)cc2c(=O)n3ccccc3nc21 — inhibition (viral replication; Vero; 1 µM): 74.7%
CC(C)=CCc1c(O)ccc(C(=O)/C=C/c2ccc(O)cc2)c1O — inhibition (cytopathic effect, inhibitor; Vero C1008; 50 µM): 0%
Cc1ccc(NC(=O)c2cc3c(=O)n4cccc(C)c4nc3n2C)cc1Cl — inhibition (viral replication; Vero; 10 nM): 25.8%
CC1=C(C/C=C(\C)CC/C=C(\C)Cc2ccc(F)cc2)C(=O)c2ccccc2C1=O — inhibition (viral replication, inhibitor; VeroE6/TMPRSS2; 100 µM, 72 h): 45%
O=C(/C=C/c1ccc(O)c(O)c1/C=C/c1ccc(O)c(O)c1)O[C@H](Cc1ccc(O)c(O)c1)C(=O)O — inhibition (cytopathic effect, inhibitor; Vero C1008; 0.7812 µM): 0%
Cn1c(C(=O)Nc2ccc3c(c2)OCCO3)cc2c(=O)n3ccccc3nc21 — inhibition (viral replication; Vero; 10 µM): 91.8%
C/C=C(/C)C(=O)O[C@H]1C(C)=C[C@]23C(=O)[C@@H](C=C(CO)[C@@H](O)[C@]12O)[C@H]1[C@@H](C[C@H]3C)C1(C)C — inhibition (viral replication, inhibitor; Vero C1008; 1 µM): 47.4%
O=C(O[C@@H]1Cc2c(O)cc(O)cc2O[C@@H]1c1cc(O)c(O)c(O)c1)c1cc(O)c(O)c(O)c1 — inhibition (cytopathic effect; Vero C1008; 25 µM): 25%
CCC(CC)COC(=O)[C@H](C)N[P@](=O)(OC[C@H]1O[C@@](C#N)(c2ccc3c(N)ncnn23)[C@H](O)[C@@H]1O)Oc1ccccc1 — inhibition (viral replication; Vero; 10 nM): 53.8%
NS(=O)(=O)c1ccc(N2N=C(C(F)(F)F)CC2c2c[nH]c3cc(Cl)ccc23)cc1 (centres unmarked) — inhibition (viral replication, inhibitor; Vero C1008; 1 µM): 40.9%
Cc1cc(O)c(C=O)c2c1C(=O)Oc1c(cc3c(c1C)C(=O)CC(C)(C)O3)O2 — inhibition (viral replication, inhibitor; Calu-3; 50 µM): 99.5%
NC[C@@H]1O[C@H](O[C@H]2[C@@H](O)[C@H](O[C@@H]3[C@@H](O)[C@H](N)C[C@H](N)[C@H]3O[C@H]3O[C@H](CO)[C@@H](O)[C@H](O)[C@H]3N)O[C@@H]2CO)[C@H](N)[C@@H](O)[C@@H]1O — inhibition (viral replication; Vero C1008; 50 µM): 2%
C=C[C@@](C)(/C=C/c1ccc(O)cc1)CCC=C(C)C — inhibition (cytopathic effect; Vero C1008; 25 µM): 0%
O=c1[nH]c(=O)n([C@@H]2O[C@H](CO)[C@@H](O)[C@@H]2O)cc1/C=C/Br — inhibition (viral replication, inhibitor; Vero C1008; 1 µM): 52.6%
C[C@@H]1O[C@@H](O[C@H]2[C@H](O[C@H]3CC[C@]4(C)[C@H]5CC=C6[C@@H]7CC(C)(C)CC[C@]7(C(=O)OCc7ccccc7)CC[C@@]6(C)[C@]5(C)CC[C@H]4C3(C)C)O[C@H](CO)[C@@H](O[C@@H]3O[C@@H](C)[C@H](O)[C@@H](O)[C@H]3O)[C@@H]2O)[C@H](O)[C@H](O)[C@H]1O — inhibition (viral replication; 293T/ACE2; 20 µM): 83.6%
[H]/N=C(/N)SCCCn1cc(C2=C(c3cn(C)c4ccccc34)C(=O)NC2=O)c2ccccc21 — inhibition (viral replication; Vero C1008; 50 µM): 15%
CC(/C=C/C=C(\C)c1cc(C(C)(C)C)cc(C(C)(C)C)c1)=C\C(=O)O — inhibition (viral replication, inhibitor; Vero C1008; 1 µM): 61.6%
COc1ccc(C[C@@H]2c3cc(Oc4cc(C[C@@H]5c6cc(O)c(OC)cc6CCN5C)ccc4O)c(OC)cc3CCN2C)cc1 — inhibition (cytopathic effect, inhibitor; Vero C1008; 25 µM): 0%
CN[C@@H](C)C(=O)N[C@H](C(=O)N1CCC[C@H]1C(=O)Nc1sc(-c2ncco2)nc1-c1ccccc1)C1CCCCC1 — inhibition (viral replication, inhibitor; Vero C1008; 1 µM): 42.2%
O=C(Nc1ccccc1F)c1cc2c(=O)n3ccccc3nc2n1Cc1ccccc1 — inhibition (viral replication; Vero; 10 µM): 96.6%
O=C(O)C1=CC(=C(c2ccc(O)c(C(=O)O)c2)c2ccc(O)c(C(=O)O)c2)C=CC1=O — inhibition (viral replication; Vero C1008; 50 µM): 80%
CCN(CC)CCCC(C)Nc1ccnc2cc(Cl)ccc12 (centres unmarked) — inhibition (viral replication, inhibitor; Vero C1008; 1 µM): 48.7%
CC[C@H](C)[C@@H]1NC(=O)[C@@H](C)NC(=O)[C@H](C(C)C)NC(=O)C[C@H](/C=C/c2ccccc2)OC(=O)[C@H](C(C)C)NC1=O — inhibition (viral replication, inhibitor; Calu-3; 50 µM): 3.01%
CC(=O)c1cccc(NC(=O)c2cc3c(=O)n4ccccc4nc3n2C)c1 — inhibition (viral replication; Vero; 10 µM): 96.4%
CCCCCN(C(=O)NC)c1ccc2nc(CCCC)n(Cc3ccc(NC(=O)c4c(Cl)ccc(Cl)c4C(=O)O)cc3)c2c1 — inhibition (viral replication, inhibitor; Vero C1008; 1 µM): 44.5%
Cc1cccn2c(=O)c3cc(C(=O)Nc4ccc(N(C)C)cc4)n(C)c3nc12 — inhibition (viral replication; Vero; 10 nM): 7.3%
COc1cc(F)cc2c1-c1ccc(F)cc1C21NC(=O)NC1=O (centres unmarked) — inhibition (viral replication, inhibitor; Vero C1008; 1 µM): 52%
